Results published in PubChem BioAssay.
Active and inactive are the calls of the source.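 Rule for the calls, unless noted: active = current rise at least 3 SD above the untreated control mean in each of two repeat wells; inactive = the rest.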

What was measured:
[1] = nonspecific flux increase, KCNQ1-free cells – parental CHO cells, counter-screen for KCNQ1 potentiator project (AID 493006;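 active = duplicate-averaged activation above buffer control mean plus 5 SD of those controls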); settings: parental CHO-K1 cells, FluxOR thallium flux, at 10 µM; hits give high values
Procedure, shortened: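 Assay system: Untransfected host CHO-K1 cells with FluxOR thallium dye | Probe or stimulus: Potassium/thallium depolarization pulse | Schedule: Overnight 37 °C plating, 90 min RT dye, 20 min compound | Detection: Kinetic thallium-flux fluorescence | Read-out: Max-minus-min fluorescence over baseline, percent of buffer-to-R-L3 span | Benchmarks: Low control buffer, high control R-L3 activator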

[2] = target: Potassium voltage-gated channel subfamily KQT member 1 (Homo sapiens) (UniProt P51787); experiment: enhancement of KCNQ1 channel thallium flux – FluxOR thallium flux, CHO cells, duplicates, confirmation (AID 493007;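 active = potentiation averaged over duplicate wells exceeding buffer-only control mean by more than 3 SD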;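 for outcome: cells depolarized by a potassium plus thallium sulfate stimulus after compound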); settings: KCNQ1 cell line, FluxOR thallium flux fluorescence, at 10 µM; hits give high values, % of reference activator effect, buffer zero
Chain of Potassium voltage-gated channel subfamily KQT member 1 (Homo sapiens) (P51787 whole entry, looked up): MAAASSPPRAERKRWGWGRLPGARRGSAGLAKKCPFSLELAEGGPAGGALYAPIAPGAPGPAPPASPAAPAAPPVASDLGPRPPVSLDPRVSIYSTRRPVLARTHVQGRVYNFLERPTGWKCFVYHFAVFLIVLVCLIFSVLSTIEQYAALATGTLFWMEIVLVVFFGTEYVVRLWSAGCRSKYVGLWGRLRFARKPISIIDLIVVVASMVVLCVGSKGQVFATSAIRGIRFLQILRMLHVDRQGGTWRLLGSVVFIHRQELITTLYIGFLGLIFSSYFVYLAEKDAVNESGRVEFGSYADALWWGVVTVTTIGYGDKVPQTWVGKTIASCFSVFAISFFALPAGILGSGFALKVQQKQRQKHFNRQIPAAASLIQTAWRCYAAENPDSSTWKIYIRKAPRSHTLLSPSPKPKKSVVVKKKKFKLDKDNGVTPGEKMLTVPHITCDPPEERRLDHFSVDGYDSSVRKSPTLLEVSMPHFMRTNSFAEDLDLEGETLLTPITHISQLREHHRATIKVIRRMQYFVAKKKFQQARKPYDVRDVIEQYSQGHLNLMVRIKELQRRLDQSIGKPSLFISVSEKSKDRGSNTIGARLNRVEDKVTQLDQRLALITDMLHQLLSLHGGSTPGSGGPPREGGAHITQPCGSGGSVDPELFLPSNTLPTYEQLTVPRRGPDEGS
Procedure, shortened: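 Material: KCNQ1-expressing CHO cell line; Incubation: FluxOR dye loading 90 min, compound exposure 20 min, room temperature; Detection: FluxOR Tl+ flux fluorescence, 10 s baseline plus 110 s recording; Read-out: percent activation between buffer and R-L3 responses; Control set: buffer-only wells as 0% and R-L3 activator as 100%; Replication: duplicate wells per compound.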

[3] = target: Potassium voltage-gated channel subfamily KQT member 2 (Rattus norvegicus) (UniProt O88943); experiment: KCNQ2 thallium flux enhancement – KCNQ2-CHO-K1 cells, selectivity assay for KCNQ1 potentiator project (AID 493009;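 active = mean duplicate potentiation above the buffer control mean plus 5 SD of buffer wells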;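 note: assay conditions were tuned for KCNQ1 rather than KCNQ2 modulators; signal is max minus min fluorescence divided by baseline after thallium stimulus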); settings: FluxOR thallium flux fluorescence, at 10 µM; hits give high values, scaled: buffer 0, activator control 100
Chain of Potassium voltage-gated channel subfamily KQT member 2 (Rattus norvegicus) (O88943 whole entry, looked up): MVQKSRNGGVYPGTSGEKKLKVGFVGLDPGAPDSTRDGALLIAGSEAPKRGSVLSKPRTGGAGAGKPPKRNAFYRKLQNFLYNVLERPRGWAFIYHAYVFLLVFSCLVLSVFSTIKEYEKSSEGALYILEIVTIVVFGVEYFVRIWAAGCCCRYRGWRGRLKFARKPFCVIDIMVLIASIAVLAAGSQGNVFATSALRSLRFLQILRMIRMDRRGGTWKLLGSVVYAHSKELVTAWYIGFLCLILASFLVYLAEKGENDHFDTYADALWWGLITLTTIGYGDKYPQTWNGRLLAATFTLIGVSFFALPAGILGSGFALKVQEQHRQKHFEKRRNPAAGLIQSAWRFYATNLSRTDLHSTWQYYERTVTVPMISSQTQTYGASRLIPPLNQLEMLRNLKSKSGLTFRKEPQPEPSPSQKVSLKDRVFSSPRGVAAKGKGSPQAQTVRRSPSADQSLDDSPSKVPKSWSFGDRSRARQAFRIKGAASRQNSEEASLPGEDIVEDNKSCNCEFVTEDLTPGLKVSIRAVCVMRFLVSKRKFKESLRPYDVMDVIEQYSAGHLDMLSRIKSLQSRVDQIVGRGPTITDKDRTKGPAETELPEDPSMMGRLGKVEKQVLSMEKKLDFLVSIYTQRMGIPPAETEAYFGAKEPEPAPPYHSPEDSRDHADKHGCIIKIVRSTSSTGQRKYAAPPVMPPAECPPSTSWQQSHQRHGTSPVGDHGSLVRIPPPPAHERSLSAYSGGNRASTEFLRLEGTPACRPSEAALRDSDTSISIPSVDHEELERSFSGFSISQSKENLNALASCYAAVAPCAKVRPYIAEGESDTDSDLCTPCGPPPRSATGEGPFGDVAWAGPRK

[4] = target: Potassium voltage-gated channel subfamily KQT member 1 (Homo sapiens) (UniProt P51787); experiment: KCNQ1 activators by electrophysiology – IonWorks patch clamp, KCNQ1-CHO cells, orthogonal assay for KCNQ1 potentiator project, confirmation (AID 493184); settings: automated patch clamp current, at 10 µM; hits give high values
Procedure, shortened: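 assay system = KCNQ1-expressing CHO cells | medium = external bath solution at pH 7.4 | probe or stimulus = 2,000 ms depolarization, -90 to +40 mV | compound dosing = 10 µM final, single point | measured by = automated voltage clamp, amphotericin B perforated patch | measure = percent current increase versus pre-compound level | replication = duplicates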

| SMILES | activation [1] | potentiation [2] | potentiation [3] | outcome [4] | outcome [1] | outcome [2] | outcome [3] |
| --- | --- | --- | --- | --- | --- | --- | --- |
| O=C(O)c1cnn(-c2ccccc2)c1-c1ccncc1 | 145% (active) | 84% (active) | 202% (active) | inactive |  |  |  |
| CCN(C(=O)c1cc2cc3ccc(C)cc3nc2o1)c1ccc(OC)cc1 |  |  |  | inactive | inactive | inactive | inactive |
| S=c1nc(-c2ccccc2)[nH]n1-c1ccccc1 | 504% (active) | 210% (active) | 532% (active) | inactive |  |  |  |
| CCOC(=O)c1ccccc1N1C(=O)CSC1=S |  |  |  | inactive | inactive | inactive | inactive |
| CCSc1nc(=S)cc(C)[nH]1 | 340% (active) | 172% (active) | 388% (active) | inactive |  |  |  |
| Cc1cccc(NC(=O)C(=O)NNC(=O)c2ccc(C(C)(C)C)cc2)c1 | 485% (active) | 179% (active) | 483% (active) | inactive |  |  |  |
| Cn1nc(SCC(=O)O)sc1=S |  |  |  | inactive | inactive | inactive | inactive |
| O=C(NC(=S)Nc1ccccc1N1CCOCC1)c1ccc(-c2ccccc2F)o1 | 147% (active) | 51.5% (active) | 182% (active) | inactive |  |  |  |
| CN1C=CC=C/C1=C1\SC(=S)N(Cc2ccccc2)C1=O |  |  |  | inactive | inactive | inactive | inactive |
| COc1ccc(OCC(=O)NC(=S)Nc2ccc(N3CCOCC3)c(Cl)c2)cc1 | 142% (active) | 33.5% (active) |  | inactive |  |  | inactive |
| COC(=O)c1ccc(NC(=S)NC(=O)c2cc(-c3ccccc3)nc3ccccc23)cc1 | 174% (active) | 37% (active) | 178% (active) | inactive |  |  |  |
| COc1cc(CNCc2ccccn2)ccc1OCc1c(Cl)cccc1Cl |  |  |  | inactive | inactive | inactive | inactive |
| CCOC(=O)C1=NN(C(=O)c2ccccc2)C(O)(c2ccc(C)cc2)C1 (stereo not given) | 141% (active) | 49.5% (active) | 216% (active) | inactive |  |  |  |
| O=C(Nc1nnc(-c2ccc(Cl)cc2)o1)c1ccccc1Br | 228% (active) | 86.5% (active) | 234% (active) | inactive |  |  |  |
| CCOC(=O)Cn1c(=S)[nH]c2c(oc3ccc(Cl)cc32)c1=O | 226% (active) | 36% (active) | 218% (active) | inactive |  |  |  |
| COc1ccc(-n2c(=S)[nH]c3c(oc4ccccc43)c2=O)cc1 |  |  |  | inactive | inactive | inactive | inactive |
| COc1ccc(CNC(=O)C2CC(c3cccc(OC)c3)=NO2)cc1 (stereo not given) |  |  |  | inactive | inactive | inactive | inactive |
| Cn1c(O)c(N=Nc2nc(-c3ccccc3)cs2)c2ccccc21 | 510% (active) | 385% (active) | 677% (active) | inactive |  |  |  |
| O=C(CNCC1CCCCC1)Nc1ccc(OC(F)(F)F)cc1 |  |  |  | inactive | inactive | inactive | inactive |
| CCCn1c(=S)[nH]c2sc3c(c2c1=O)CCCC3 | 418% (active) | 158% (active) | 434% (active) | inactive |  |  |  |

| SMILES | activation [1] | potentiation [2] | potentiation [3] | outcome [4] | outcome [1] | outcome [2] | outcome [3] |
| --- | --- | --- | --- | --- | --- | --- | --- |
| CC(C)(C)NC(=O)C(=O)NNC(=O)c1cccc(Br)c1 | 242% (active) | 34% (active) | 229% (active) | inactive |  |  |  |
| CCOc1ccccc1C1CC(=O)Nc2cc3c(cc21)OCCO3 (stereo not given) |  |  |  | inactive | inactive | inactive | inactive |
| COc1ccc(/C=C2/SC(=S)N(NS(=O)(=O)c3ccccc3)C2=O)cc1 | 195% (active) | 84.5% (active) | 180% (active) | inactive |  |  |  |
| C/C(=N\NC(=O)c1cc2ccccc2cc1O)c1ccc(C)o1 | 238% (active) | 114% (active) | 264% (active) | inactive |  |  |  |
| CCOC(=O)Cc1cc(=O)n2[nH]c(C)c(-c3ccc(Cl)cc3)c2n1 |  |  |  | inactive | inactive | inactive | inactive |
| Cc1cc(=O)oc2cc(OCC3CC(c4ccccc4Cl)=NO3)ccc12 (stereo not given) | 156% (active) | 30.5% (active) |  | inactive |  |  | inactive |
| C=CCn1c(SCN2C(=O)c3ccccc3C2=O)nc2ccc(Cl)cc2c1=O | 152% (active) |  |  | inactive |  | inactive | inactive |
| O=C(NC(=S)Nc1ccccc1N1CCCC1)c1cccc(F)c1 |  | 37% (active) | 144% (active) | inactive | inactive |  |  |
| CCOC(=O)C1=C(O)c2ccccc2C(=O)/C1=C\c1ccc(CC)cc1 | 177% (active) | 114% (active) | 156% (active) | inactive |  |  |  |
| O=C(Cn1c(=O)c2c(ncn2Cc2ccccc2)n(Cc2ccccc2)c1=O)N1CCc2ccccc21 |  |  |  | inactive | inactive | inactive | inactive |
| O=C(NN=C1c2ccccc2-c2ccccc21)c1cccc(Br)c1 | 196% (active) | 42.5% (active) | 154% (active) | inactive |  |  |  |
| COc1ccc(C)cc1N=Nc1ccc(O)c2ncccc12 |  |  |  | inactive | inactive | inactive | inactive |
| CCOC(=O)c1sc(NN=C(C(=O)OC)C(=O)OC)c(C(=O)OCC)c1C | 185% (active) | 74.5% (active) | 208% (active) | inactive |  |  |  |
| CC(=O)c1c(N2CCOCC2)[nH]c(-c2ccccc2)nc1=S | 202% (active) | 66.5% (active) | 204% (active) | inactive |  |  |  |
| CCOc1ccc2c(c1)C(NC(C)=O)C(=O)N2CCN1CCOCC1 (stereo not given) |  |  |  | inactive | inactive | inactive | inactive |
| CSc1nnc(-c2ccccc2)o1 |  |  |  | inactive | inactive | inactive | inactive |
| CCOC(=O)c1c(CN2CCN(CCO)CC2)n(C)c2cc(Br)c(OC)cc12 |  |  |  | inactive | inactive | inactive | inactive |
| O=C(c1ccccc1)N1CCCC(c2ccc(Cl)cc2)=N1 |  |  |  | inactive | inactive | inactive | inactive |
| O=S(=O)(CC(CN1CCCC1)N1CCCC1)c1ccc2ccccc2c1 (stereo not given) |  |  |  | inactive | inactive | inactive | inactive |
| CCOC(=O)c1c(-c2ccc(C)o2)csc1NC(=S)NC(=O)N(C)C | 266% (active) | 171% (active) | 314% (active) | inactive |  |  |  |

| SMILES | activation [1] | potentiation [2] | potentiation [3] | outcome [4] | outcome [1] | outcome [2] | outcome [3] |
| --- | --- | --- | --- | --- | --- | --- | --- |
| C=CCC(=O)N1CCC(n2nccc2NC(=O)CCOc2ccccc2)CC1 |  |  |  | inactive | inactive | inactive | inactive |
| COC(=O)C1SCC2C(=O)N(Cc3ccc(F)cc3)CC(=O)N21 (stereo not given) |  | 46.5% (active) | 178% (active) | inactive | inactive |  |  |
| S=c1[nH]cnc2scc(-c3ccc(Cl)cc3)c12 | 158% (active) | 47% (active) | 191% (active) | inactive |  |  |  |
| O=c1c2ccccc2[nH]c(=S)n1CCC1=CCCCC1 | 212% (active) | 46% (active) | 196% (active) | inactive |  |  |  |
| CN(C)C(=S)NC(=O)c1cccc(Cl)c1 |  | 19% (active) | 142% (active) | inactive | inactive |  |  |
| S=c1nc(C2CCCCC2)[nH]c2ccccc12 | 138% (active) | 22.5% (active) | 160% (active) | inactive |  |  |  |
| O=C(N/N=C/c1ccc(Sc2ccccn2)o1)c1cc2ccccc2cc1O | 213% (active) | 70% (active) | 277% (active) | inactive |  |  |  |
| COc1cc(OC)cc(C(=O)Nc2nnc(SCC(=O)NCc3ccco3)s2)c1 | 150% (active) | 30% (active) | 158% (active) | inactive |  |  |  |
| O=C1CC(c2ccccc2)CC(O)=C1C=Nc1ccc(O)cc1 (stereo not given) |  |  |  | inactive | inactive | inactive | inactive |
| CCOC(=O)CSc1nc2ccccc2n2c(C)nnc12 |  |  |  | inactive | inactive | inactive | inactive |
| CC1Cc2ccccc2N1C(=S)NC(=O)c1ccc(Cl)cc1Cl (stereo not given) | 214% (active) | 91.5% (active) | 248% (active) | inactive |  |  |  |
| CN(C(=O)CSc1ncnc2sc(-c3ccccc3)cc12)C1CCS(=O)(=O)C1 (stereo not given) | 529% (active) | 176% (active) | 501% (active) | inactive |  |  |  |
| CC(C)N(C(=O)CSc1ncnc2sc(-c3ccccc3)cc12)C(C)C |  |  |  | inactive | inactive | inactive | inactive |
| COCCNC(=O)C1CCN(S(=O)(=O)N2CCC3(CC2)OCCO3)CC1 |  |  |  | inactive | inactive | inactive | inactive |
| CCN1c2ccccc2-c2nc3ccccc3n2C1c1cccnc1 (stereo not given) |  |  |  | inactive | inactive | inactive | inactive |
| CC(C)(C)NCC(O)COc1ccccc1C(C)(C)C (stereo not given) |  |  |  | inactive | inactive | inactive | inactive |
| COC(=O)C1=NN(C(=O)c2ccc(Cl)cc2)C(O)(c2ccccc2)C1 (stereo not given) | 426% (active) | 150% (active) | 392% (active) | inactive |  |  |  |
| CCN(CC)c1ccc(NC(=S)NC(=O)c2ccco2)cc1 | 263% (active) | 104% (active) | 322% (active) | inactive |  |  |  |
| O=c1c2ccc(Cl)cc2nc(-c2cccc(C(F)(F)F)c2)n1O | 722% (active) | 230% (active) | 756% (active) | inactive |  |  |  |
| CN(C)CC1CCCCC1OC(=O)/C=C/c1ccc(Cl)cc1Cl (stereo not given) |  |  |  | inactive | inactive | inactive | inactive |
